Measurements from different studies.
Each line is one published result; the experiments were not run side by side.

SMILES | system | setting | Papp
CC[C@@H](C)[C@@H]1NC(=O)[C@@H](Cc2ccccc2)OC(=O)CN(C)C(=O)[C@H]([C@H](C)CC)NC(=O)[C@@H](Cc2ccccc2)OC(=O)CN(C)C1=O | PAMPA | – | 28 ×10⁻⁶ cm/s
CC(=O)CC(c1ccccc1)c1c(O)c2ccccc2oc1=O (centres unmarked) | PAMPA | 10 µM, 24 h, pH 7.4 | 1.5 ×10⁻⁶ cm/s
CC(C)NCC(O)COc1cccc2ccccc12 (centres unmarked) | PAMPA-BBB | 50 µM, 16 h, pH 7.4 | 22.4 ×10⁻⁶ cm/s
N=c1c2c(-c3ccccc3)cn(Cc3ccccc3)c2ncn1C1CCOCC1 | PAMPA | 50 µM, 30 min | 1730 ×10⁻⁶ cm/s
CC(C)c1noc(C2CCN(c3ncnc(Nc4ccc(S(C)(=O)=O)cc4F)c3[N+](=O)[O-])CC2)n1 | PAMPA-BBB | 0.5 µM, 4 h, pH 7.4 | 3.02 ×10⁻⁶ cm/s
O=c1[nH]c2c(-c3ccccc3)csc2c(=O)n1O | PAMPA | 10 µM, 5 h | 1.5 ×10⁻⁶ cm/s
COc1ccc(CCn2cnc3c(c(-c4ccccc4)c(-c4ccccc4)n3Cc3ccccc3)c2=N)cc1OC | PAMPA | 50 µM, 30 min | 1200 ×10⁻⁶ cm/s
O=C(O)c1ccc2c(c1)nc(Nc1cccc(Cl)c1)c1ccncc12 | PAMPA | 5 h, pH 7.4 | 0.728 ×10⁻⁶ cm/s
N=c1c2c(-c3ccccc3)c(-c3ccccc3)n(CCc3ccccc3)c2ncn1CC1CCOCC1 | PAMPA | 50 µM, 30 min | 1230 ×10⁻⁶ cm/s
COC(=O)[C@H](C)Nc1ccnc(Nc2cccc(-c3cccnc3)c2)n1 | PAMPA | 50 nM, 30 min | 1910 ×10⁻⁶ cm/s
N=c1c2c(-c3ccccc3)cn(Cc3ccccc3)c2ncn1Cc1ccco1 | PAMPA | 50 µM, 30 min | 1740 ×10⁻⁶ cm/s
c1ccc(-c2nc(N3CCOCC3)c3ccccc3n2)nc1 | PAMPA | 10 µM, 3 h, pH 7.4 | 19.4 ×10⁻⁶ cm/s
N#Cc1ccc(/C=C/CN(CC[C@H](N)C(=O)O)C[C@H]2O[C@@H](n3cnc4c(N)ncnc43)[C@H](O)[C@@H]2O)cc1 | PAMPA | 200 µM, 5 h | 0.01 ×10⁻⁶ cm/s
COCC(C)Nc1ccnc(Nc2cccc(-c3cccnc3)c2)n1 (centres unmarked) | PAMPA | 50 nM, 30 min | 1910 ×10⁻⁶ cm/s
N=c1c2c(-c3ccccc3)c(-c3ccccc3)n(Cc3ccc(OC(F)(F)F)cc3)c2ncn1[C@H]1CC[C@@H](O)CC1 | PAMPA | 50 µM, 30 min | 1250 ×10⁻⁶ cm/s
c1ccc(CN2CCN(c3nc(-c4ccccn4)nc4ccccc34)CC2)cc1 | PAMPA | 10 µM, 3 h, pH 7.4 | 32.8 ×10⁻⁶ cm/s
CN1CC(=O)O[C@H](Cc2ccccc2)C(=O)NCC(=O)N(C)CC(=O)O[C@H](Cc2ccccc2)C(=O)NCC1=O | PAMPA | – | 15 ×10⁻⁶ cm/s
O=C(Nc1ccn(Cc2ccc(O)cc2C(F)(F)F)n1)c1c(F)cccc1F | PAMPA | – | 36 ×10⁻⁶ cm/s
Cc1cccc(/C=C/[C@@H]2[C@H](N3C(=O)OC[C@@H]3c3ccccc3)C(=O)N2[C@H](CC(=O)N2CCC(N3CCCCC3)CC2)C(=O)N[C@H](C)c2ccccc2)c1 | PAMPA-BBB | 25 µg/mL, 18 h, pH 7.4 | > 4 ×10⁻⁶ cm/s
Cc1cc(-c2ccc(Sc3cc(=O)n(O)c(=O)[nH]3)cc2)ccc1F | PAMPA | 10 µM, 5 h | 1.1 ×10⁻⁶ cm/s
Oc1ccc(-c2nc(N3CCC(c4ccccn4)C3)c3ccccc3n2)cc1 (centres unmarked) | PAMPA | 10 µM, 3 h, pH 7.4 | 32.8 ×10⁻⁶ cm/s
O=c1[nH]c2cc(-c3ccc(Cl)cc3)sc2c(=O)n1O | PAMPA | 10 µM, 5 h | 1 ×10⁻⁶ cm/s

SMILES | system | setting | Papp
c1ccc(-c2nc(N3CCc4nc[nH]c4C3)c3ccccc3n2)nc1 | PAMPA | 10 µM, 3 h, pH 7.4 | 11.8 ×10⁻⁶ cm/s
c1cncc(-c2cccc(Nc3nccc(NC4CCC4)n3)c2)c1 | PAMPA | 50 nM, 30 min | 2050 ×10⁻⁶ cm/s
Cc1sc2[nH]c(=O)n(O)c(=O)c2c1C | PAMPA | 10 µM, 5 h | 1 ×10⁻⁶ cm/s
NC(=O)C1CCN(c2nc(-c3ccccn3)nc3ccccc23)C1 (centres unmarked) | PAMPA | 10 µM, 3 h, pH 7.4 | 8 ×10⁻⁶ cm/s
Cc1cc(N)nc(C#CCCN(C)C)c1 | PAMPA-BBB | 200 µM, 17 h | 4.7 ×10⁻⁶ cm/s
c1ccc(-c2nc(NCc3nc4ccccc4o3)c3ccccc3n2)nc1 | PAMPA | 10 µM, 3 h, pH 7.4 | 27.8 ×10⁻⁶ cm/s
CCCCNc1ccnc(Nc2cccc(-c3cccnc3)c2)n1 | PAMPA | 50 nM, 30 min | 1720 ×10⁻⁶ cm/s
O=C(CCCN1CCC(O)(c2ccc(Cl)cc2)CC1)c1ccc(F)cc1 | PAMPA-BBB | 50 µM, 16 h, pH 7.4 | 21.4 ×10⁻⁶ cm/s
Cn1nccc1-c1nc(N2CCC(c3ccccn3)C2)c2ccccc2n1 (centres unmarked) | PAMPA | 10 µM, 3 h, pH 7.4 | 49.3 ×10⁻⁶ cm/s
N=c1c2c(-c3ccccc3)c(-c3ccccc3)n(Cc3ccccc3)c2ncn1[C@H]1CC[C@H](O)CC1 | PAMPA | 50 µM, 30 min | > 1000 ×10⁻⁶ cm/s
O=c1[nH]c2scc(-c3ccc(Cl)cc3)c2c(=O)n1O | PAMPA | 10 µM, 5 h | 0.5 ×10⁻⁶ cm/s
Cc1cc(C)c2cc(C(=O)NC3CCCCCCC3)[nH]c2c1 | PAMPA | 16 h | 0.18 ×10⁻⁶ cm/s
N#Cc1cccc(-c2nc(N3CCC(c4ccccn4)C3)c3ccccc3n2)c1 (centres unmarked) | PAMPA | 10 µM, 3 h, pH 7.4 | 36.9 ×10⁻⁶ cm/s
Cc1csc2c(=O)n(O)c(=O)[nH]c12 | PAMPA | 10 µM, 5 h | 0.1 ×10⁻⁶ cm/s
CC(C)Nc1ccnc(Nc2cccc(-c3nccs3)c2)n1 | PAMPA | 50 nM, 30 min | 1960 ×10⁻⁶ cm/s
O=C(NCCN1CCCC1)c1cc(-c2ccc(CN3CCOCC3)cc2)nc2ccc(F)cc12 | PAMPA | – | 7.3 ×10⁻⁶ cm/s
c1ccc(-c2cccc(Nc3nccc(NC4CCCCC4)n3)c2)nc1 | PAMPA | 50 nM, 30 min | 1530 ×10⁻⁶ cm/s
O=c1[nH]c2cc(-c3ccc(Cl)cc3)ccc2c(=O)n1O | PAMPA | 10 µM, 5 h | 1.7 ×10⁻⁶ cm/s
CC(C)Nc1ccnc(Nc2cccc(-n3ccnc3)c2)n1 | PAMPA | 50 nM, 30 min | 2070 ×10⁻⁶ cm/s
Cc1noc(C)c1-c1ccc2nc(-c3cnn(CC(C)(C)O)c3)nc(N3CCOC[C@@H]3c3ccccc3)c2c1 | PAMPA | – | 1180 ×10⁻⁶ cm/s
CC(C)(C)Nc1ccnc(Nc2cccc(-c3cccnc3)c2)n1 | PAMPA | 50 nM, 30 min | 1990 ×10⁻⁶ cm/s
O=c1[nH]c2sc(-c3ccc(F)cc3)cc2c(=O)n1O | PAMPA | 10 µM, 5 h | 0.6 ×10⁻⁶ cm/s
